Reference: ChEMBL document CHEMBL4342526, “Exploration of the Structural Space in 4(3H)-Quinazolinone Antibacterials” (J Med Chem, 2020)
In brackets after ≈: the same amount, converted by molar mass.

Key:
Staphylococcus aureus [1] = assay: Antibacterial activity against Staphylococcus aureus ATCC 29213 measured after 16 to 20 hrs by microdilution method; assay type: functional
Method in brief: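 CLSI broth microdilution: two-fold serial dilutions in triplicate in cation-adjusted Mueller–Hinton broth with 2% NaCl, inoculum 5 × 10^5 CFU/mL, incubated at 37 °C for 16–20 h. MIC is the lowest concentration preventing visible growth.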

[2] = Selectivity index, ratio of IC50 for human HeLa cells to MIC for clindamycin/erythromycin/spectinomycin-resistant mec-positive Staphylococcus aureus NRS70; assay type: toxicity
Method in brief: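 HeLa cytotoxicity by XTT assay in triplicate, IC50 by nonlinear regression; ratio IC50 over broth microdilution MIC against NRS70.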

HeLa = assay: Cytotoxicity against human HeLa cells assessed as reduction in cell viability measured after 16 hrs by XTT assay; assay type: cell-based
Method in brief: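 HeLa cells (ATCC CCL-2), run in triplicate. Viability was read by XTT, and IC50 was obtained by nonlinear regression.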

[3] = Protein binding in human plasma at 10 uM measured after 6 hrs UV-UPLC based rapid equilibrium dialysis method; assay type: ADME, cell-free
Method in brief: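 Rapid equilibrium dialysis: human plasma was cleared by centrifugation and spiked from a 1 mM DMSO stock to a final 10 μM, against 0.1 M PBS pH 7.4. Dialysis ran 6 h at 37 °C with orbital shaking. Buffer (free) and plasma (total) aliquots were mixed with internal standard in acetonitrile and measured by UPLC-UV at 285 nm. B% = (Cp−Cf)/Cp×100.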

Staphylococcus aureus [4] = assay: Antibacterial activity against Staphylococcus aureus ATCC 29213 measured after 16 to 20 hrs in presence of bovine serum albumin by microdilution method; assay type: functional
Method in brief: (§1)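 S. aureus ATCC29213 MIC was run by CLSI microdilution in cation-adjusted Mueller–Hinton broth plus 2% NaCl, with and without 0.5% bovine serum albumin. Compounds were two-fold serially diluted in triplicate, inoculum was 5 × 10^5 CFU/mL, and plates were incubated at 37 °C for 16–20 h. The endpoint was the lowest concentration with no visible growth.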

Staphylococcus aureus [5] = assay: Selectivity ratio of MIC for Staphylococcus aureus ATCC 29213 in presence of bovine serum albumin to MIC for Staphylococcus aureus ATCC 29213 in absence of bovine serum albumin; assay type: functional; method in brief: as §1
[6] = Solubility of the compound in water; assay type: physicochemical; conditions: buffer
Staphylococcus aureus [7] = assay: Antibacterial activity against multi-drug resistant mec-positive Staphylococcus aureus USA300 measured after 16 to 20 hrs by microdilution method; assay type: functional
Method in brief: (§2)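 CLSI broth microdilution; two-fold serial compound dilutions in triplicate in cation-adjusted Mueller–Hinton broth with 2% NaCl, inoculum 5 × 10^5 CFU/mL; 37 °C for 16–20 h; MIC = lowest concentration with no visible growth.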

Staphylococcus aureus [8] = assay: Antibacterial activity against multi-drug resistant mecA-positive Staphylococcus aureus NRS119 measured after 16 to 20 hrs by microdilution method; assay type: functional; method in brief: as §2
[9] = Clearance in ICR mouse at 5 mg/kg, iv by UV-UPLC analysis relative to hepatic blood flow; assay type: ADME, organism-based; conditions: in vivo
Method in brief: (§3)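 Female ICR mice, 6–8 weeks old, 20–25 g. Each received 50 μL by tail-vein injection (5 or 10 mg/kg) of a filter-sterilized 2 or 4 mg/mL solution in 20% DMSO/10% Tween-80/70% water. Terminal blood was collected and plasma harvested by centrifugation. Plasma was precipitated with acetonitrile containing internal standard, and the supernatant was analyzed by C18 UPLC with UV detection at 285 nm.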

[10] = AUC (0 to last) in ICR mouse at 5 mg/kg, iv by UV-UPLC analysis; assay type: ADME, organism-based; design: dose 5 mg/kg, route intravenous, time 0 - last; conditions: in vivo; method in brief: as §3
Staphylococcus aureus [11] = assay: Antibacterial activity against multi-drug resistant mecA-positive Staphylococcus aureus ATCC 27660 measured after 16 to 20 hrs by microdilution method; assay type: functional; method in brief: as §2
[12] = Clearance in ICR mouse at 5 mg/kg, iv by UV-UPLC analysis; assay type: ADME, organism-based; conditions: in vivo; method in brief: as §3
Staphylococcus aureus [13] = assay: Antibacterial activity against clindamycin/erythromycin/spectinomycin-resistant mec-positive Staphylococcus aureus NRS70 measured after 16 to 20 hrs by microdilution method; assay type: functional; method in brief: as §2

Structure (SMILES)	MIC (Staphylococcus aureus [1]) [µg/mL]	selectivity ratio [2]	IC50 (HeLa) [µg/mL]	PPB [3] [%]	MIC (Staphylococcus aureus [4]) [µg/mL]	selectivity ratio (Staphylococcus aureus [5])	solubility [6]	MIC (Staphylococcus aureus [7]) [µg/mL]	MIC (Staphylococcus aureus [8]) [µg/mL]	CL [9] [%]	AUC(0-t) [10] [ng·h/mL]	MIC (Staphylococcus aureus [11]) [µg/mL]	clearance [12] [mL/min/kg]	MIC (Staphylococcus aureus [13]) [µg/mL]
N#Cc1ccc(CSc2nc3ccccc3c(=O)n2-c2cccc(C(=O)O)c2)cc1	2 (≈ 4.84 µM)	39	78 (≈ 189 µM)	> 99.9	8	<=4	–	–	–	–	–	–	–	–
N#Cc1ccc(/C=C/c2nc3ccccc3c(=O)n2-c2cccc(C(N)=O)c2)cc1	2 (≈ 5.1 µM)	> 64	> 128	97.1	16	–	Insoluble	1 (≈ 2.55 µM)	32 (≈ 81.5 µM)	–	–	–	–	–
N#Cc1ccc(/C=C/c2nc3ccccc3c(=O)n2-c2cccc(S(N)(=O)=O)c2)cc1	0.25 (≈ 0.583 µM)	> 1070	> 64	97.1	0.5	<=4	–	0.06 (≈ 0.14 µM)	0.125 (≈ 0.292 µM)	> 10	850	0.06 (≈ 0.14 µM)	98	0.06 (≈ 0.14 µM)
O=C(O)c1cccc(-n2c(CCc3ccc(F)cc3)nc3ccccc3c2=O)c1	2 (≈ 5.15 µM)	40	79 (≈ 203 µM)	> 99.9	8	<=4	–	1 (≈ 2.57 µM)	4 (≈ 10.3 µM)	–	–	4 (≈ 10.3 µM)	–	–
O=C(O)c1cccc(-n2c(/C=C/c3ccc(Br)s3)nc3ccccc3c2=O)c1	0.25 (≈ 0.551 µM)	380	190 (≈ 419 µM)	> 99.9	2	–	–	0.5 (≈ 1.1 µM)	4 (≈ 8.82 µM)	–	–	0.5 (≈ 1.1 µM)	–	0.5 (≈ 1.1 µM)
N#Cc1ccc(/C=C/c2nc3ccccc3c(=O)n2-c2cccc(NC(=O)C(F)(F)F)c2)cc1	2 (≈ 4.34 µM)	> 2130	> 128	> 99.9	32	–	–	0.06 (≈ 0.13 µM)	1 (≈ 2.17 µM)	–	–	0.06 (≈ 0.13 µM)	–	0.06 (≈ 0.13 µM)
N#Cc1ccc(/C=C/c2nc3ccccc3c(=O)n2-c2ccccc2O)cc1	0.015 (≈ 0.0411 µM)	667	40 (≈ 109 µM)	98.1	0.125	–	Insoluble	0.03 (≈ 0.0821 µM)	–	–	–	0.25 (≈ 0.684 µM)	–	0.06 (≈ 0.164 µM)
